# Source: ChEMBL document CHEMBL2057085, “Diazaspirocyclic compounds as selective ligands for the α4β2 nicotinic acetylcholine receptor” (Bioorg Med Chem Lett, 2012)
# Tests used:
# [1] = target: T1, Neuronal acetylcholine receptor; alpha3/beta4 (Homo sapiens, UniProt P30926+P32297); experiment: Binding affinity to human ganglionic nAChR alpha3beta4 expressed in human SHSY-5Y cells; type: cell-based, SH-SY5Y
# Method in brief: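 Binding measured on the α3β4 subtype endogenous to human SHSY-5Y clonal cells. Affinity reported as Ki, given as the mean.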
# [2] = target: Neuronal acetylcholine receptor; alpha4/beta2 (Rattus norvegicus, UniProt P09483+P12390); experiment: Displacement of [3H]-nicotine from rat nAChR alpha4beta2 in rat cortex
# [3] = target: T2, Neuronal acetylcholine receptor; alpha4/beta2 (Homo sapiens, UniProt P17787+P43681); experiment: Displacement of [3H]-epibatidine from human nAChR alpha4beta2 expressed in human SH-EP1 cells; type: cell-based
# T2 sequence (P17787 whole entry): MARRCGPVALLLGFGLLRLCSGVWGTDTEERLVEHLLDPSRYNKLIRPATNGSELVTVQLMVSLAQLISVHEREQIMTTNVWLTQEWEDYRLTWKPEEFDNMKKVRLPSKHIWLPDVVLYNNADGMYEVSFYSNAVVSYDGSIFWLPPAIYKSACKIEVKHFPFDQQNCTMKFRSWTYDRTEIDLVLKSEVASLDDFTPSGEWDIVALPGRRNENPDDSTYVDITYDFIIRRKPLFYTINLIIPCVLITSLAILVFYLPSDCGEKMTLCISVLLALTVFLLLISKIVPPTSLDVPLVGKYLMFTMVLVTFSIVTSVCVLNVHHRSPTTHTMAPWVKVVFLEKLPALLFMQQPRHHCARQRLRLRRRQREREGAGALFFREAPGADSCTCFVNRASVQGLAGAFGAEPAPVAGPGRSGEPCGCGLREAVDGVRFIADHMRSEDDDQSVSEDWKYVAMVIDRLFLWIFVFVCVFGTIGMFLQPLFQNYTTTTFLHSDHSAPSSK
# T2 sequence (P43681 whole entry): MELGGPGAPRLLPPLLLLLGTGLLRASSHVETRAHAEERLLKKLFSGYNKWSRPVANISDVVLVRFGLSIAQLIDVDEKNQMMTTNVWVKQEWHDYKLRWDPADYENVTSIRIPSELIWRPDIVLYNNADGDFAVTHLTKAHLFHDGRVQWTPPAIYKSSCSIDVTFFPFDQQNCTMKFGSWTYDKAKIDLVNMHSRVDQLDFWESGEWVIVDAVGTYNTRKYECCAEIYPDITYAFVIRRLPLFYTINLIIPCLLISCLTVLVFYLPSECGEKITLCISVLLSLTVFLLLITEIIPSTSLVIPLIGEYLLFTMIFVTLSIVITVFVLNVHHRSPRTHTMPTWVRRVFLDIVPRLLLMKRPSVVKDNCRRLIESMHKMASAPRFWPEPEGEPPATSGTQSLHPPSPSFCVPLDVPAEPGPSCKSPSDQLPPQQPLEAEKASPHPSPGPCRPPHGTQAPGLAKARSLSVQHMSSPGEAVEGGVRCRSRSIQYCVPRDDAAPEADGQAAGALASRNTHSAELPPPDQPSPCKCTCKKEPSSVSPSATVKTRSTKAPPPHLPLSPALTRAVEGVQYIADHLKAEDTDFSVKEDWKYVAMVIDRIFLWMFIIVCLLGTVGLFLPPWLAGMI
# Method in brief: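 Radioligand binding using [3H]-epibatidine on human α4β2 nAChR expressed in SH-EP1 cells. Affinity reported as Ki, given as the mean.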
# [4] = target: Acetylcholine receptor; alpha1/beta1/delta/gamma (Homo sapiens, UniProt P02708+P07510+P11230+Q07001); experiment: Binding affinity to human muscle nAChR alpha1beta1gammadelta expressed in human TE-671 cells; type: cell-based
# Chain of Acetylcholine receptor; alpha1/beta1/delta/gamma (P02708 whole entry): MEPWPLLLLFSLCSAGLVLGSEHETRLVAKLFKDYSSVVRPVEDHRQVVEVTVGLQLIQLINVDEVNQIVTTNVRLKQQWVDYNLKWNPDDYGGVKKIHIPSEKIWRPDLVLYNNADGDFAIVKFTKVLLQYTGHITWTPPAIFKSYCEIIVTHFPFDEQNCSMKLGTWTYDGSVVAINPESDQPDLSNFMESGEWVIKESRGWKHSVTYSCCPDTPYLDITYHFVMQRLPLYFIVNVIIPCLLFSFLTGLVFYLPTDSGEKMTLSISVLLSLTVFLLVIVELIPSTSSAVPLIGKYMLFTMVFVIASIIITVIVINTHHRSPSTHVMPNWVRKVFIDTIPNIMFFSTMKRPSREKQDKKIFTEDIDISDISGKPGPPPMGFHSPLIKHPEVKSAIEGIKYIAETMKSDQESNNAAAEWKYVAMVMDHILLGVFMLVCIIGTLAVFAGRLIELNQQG
# Chain of Acetylcholine receptor; alpha1/beta1/delta/gamma (P07510 whole entry): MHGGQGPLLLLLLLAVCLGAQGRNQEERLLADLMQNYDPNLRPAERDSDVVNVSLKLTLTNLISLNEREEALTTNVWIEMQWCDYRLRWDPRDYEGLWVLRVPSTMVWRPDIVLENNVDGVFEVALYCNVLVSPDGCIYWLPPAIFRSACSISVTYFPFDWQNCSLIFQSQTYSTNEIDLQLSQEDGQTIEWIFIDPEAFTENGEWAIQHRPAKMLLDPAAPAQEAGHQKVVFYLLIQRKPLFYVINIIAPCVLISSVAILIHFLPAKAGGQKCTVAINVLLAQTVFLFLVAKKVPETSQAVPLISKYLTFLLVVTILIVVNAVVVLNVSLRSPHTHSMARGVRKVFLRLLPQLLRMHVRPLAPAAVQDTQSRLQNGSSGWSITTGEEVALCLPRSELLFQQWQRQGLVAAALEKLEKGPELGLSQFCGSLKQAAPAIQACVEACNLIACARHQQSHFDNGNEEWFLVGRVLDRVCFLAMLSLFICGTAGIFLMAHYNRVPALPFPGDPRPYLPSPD
# Chain of Acetylcholine receptor; alpha1/beta1/delta/gamma (P11230 whole entry): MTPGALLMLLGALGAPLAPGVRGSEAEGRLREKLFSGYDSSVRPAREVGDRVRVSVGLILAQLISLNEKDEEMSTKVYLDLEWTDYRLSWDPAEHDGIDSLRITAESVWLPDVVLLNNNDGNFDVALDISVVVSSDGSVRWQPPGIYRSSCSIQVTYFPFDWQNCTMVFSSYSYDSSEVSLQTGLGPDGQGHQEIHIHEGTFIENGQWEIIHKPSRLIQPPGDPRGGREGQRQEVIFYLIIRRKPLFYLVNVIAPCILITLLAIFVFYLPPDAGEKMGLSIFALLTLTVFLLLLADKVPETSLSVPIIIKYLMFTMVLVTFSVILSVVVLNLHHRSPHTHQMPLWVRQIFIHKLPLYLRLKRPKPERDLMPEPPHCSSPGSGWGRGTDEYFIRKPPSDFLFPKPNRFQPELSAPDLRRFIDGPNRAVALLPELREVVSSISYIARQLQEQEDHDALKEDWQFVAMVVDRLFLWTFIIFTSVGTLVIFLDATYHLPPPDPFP
# Chain of Acetylcholine receptor; alpha1/beta1/delta/gamma (Q07001 whole entry): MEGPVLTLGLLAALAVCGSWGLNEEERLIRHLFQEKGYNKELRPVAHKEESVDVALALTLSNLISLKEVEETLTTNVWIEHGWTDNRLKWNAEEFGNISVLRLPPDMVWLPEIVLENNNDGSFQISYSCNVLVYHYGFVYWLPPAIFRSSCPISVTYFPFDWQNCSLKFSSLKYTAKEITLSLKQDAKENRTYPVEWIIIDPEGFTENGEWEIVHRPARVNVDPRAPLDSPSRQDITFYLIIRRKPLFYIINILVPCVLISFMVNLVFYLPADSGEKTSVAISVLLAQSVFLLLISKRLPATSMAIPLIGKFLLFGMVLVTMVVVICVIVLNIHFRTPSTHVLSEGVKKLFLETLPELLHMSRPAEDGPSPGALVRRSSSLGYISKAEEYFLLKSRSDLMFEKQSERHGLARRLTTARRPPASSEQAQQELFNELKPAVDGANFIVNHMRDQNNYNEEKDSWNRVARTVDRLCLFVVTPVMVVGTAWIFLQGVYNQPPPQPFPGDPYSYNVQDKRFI
# Method in brief: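 Binding carried out in TE-671 cells as the muscle-type receptor source. Affinity reported as Ki, given as the mean.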
# [5] = target: Neuronal acetylcholine receptor subunit alpha-7 (Homo sapiens, UniProt P36544); experiment: Binding affinity to human nAChR alpha7 expressed in HEK cells coexpressing RIC3; type: cell-based, HEK293
# Chain of Neuronal acetylcholine receptor subunit alpha-7 (P36544 whole entry): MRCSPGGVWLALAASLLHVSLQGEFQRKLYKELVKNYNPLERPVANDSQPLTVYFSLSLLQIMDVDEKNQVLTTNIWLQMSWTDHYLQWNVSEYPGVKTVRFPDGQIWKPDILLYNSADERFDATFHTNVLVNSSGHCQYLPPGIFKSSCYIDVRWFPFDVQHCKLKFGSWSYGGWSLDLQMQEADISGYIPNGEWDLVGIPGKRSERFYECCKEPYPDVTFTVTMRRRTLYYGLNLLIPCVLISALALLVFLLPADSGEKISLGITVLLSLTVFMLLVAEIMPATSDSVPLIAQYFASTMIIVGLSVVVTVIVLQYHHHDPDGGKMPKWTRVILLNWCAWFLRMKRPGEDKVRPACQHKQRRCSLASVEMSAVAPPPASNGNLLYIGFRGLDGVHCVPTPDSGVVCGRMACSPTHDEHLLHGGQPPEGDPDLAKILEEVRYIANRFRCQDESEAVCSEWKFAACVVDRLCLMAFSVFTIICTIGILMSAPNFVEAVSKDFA
# Method in brief: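 Binding measured at human α7 nAChR in HEK cells coexpressing RIC3. Affinity reported as Ki, given as the mean.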
# [6] = target: T1, Neuronal acetylcholine receptor; alpha3/beta4; experiment: Agonist activity at human ganglionic nAChR alpha3beta4 expressed in human SHSY-5Y cells assessed as calcium flux by fluorescence analysis
# [7] = target: T2, Neuronal acetylcholine receptor; alpha4/beta2; experiment: Antagonist activity at human nAChR alpha4beta2 expressed in human SH-EP1 cells assessed as calcium flux by fluorescence analysis relative to nicotine; type: functional, cell-based
# [8] = target: T1, Neuronal acetylcholine receptor; alpha3/beta4; experiment: Agonist activity at human ganglionic nAChR alpha3beta4 expressed in human SHSY-5Y cells assessed as calcium flux by fluorescence analysis relative to nicotine; details: SH-SY5Y
# T1 sequence (P30926 whole entry): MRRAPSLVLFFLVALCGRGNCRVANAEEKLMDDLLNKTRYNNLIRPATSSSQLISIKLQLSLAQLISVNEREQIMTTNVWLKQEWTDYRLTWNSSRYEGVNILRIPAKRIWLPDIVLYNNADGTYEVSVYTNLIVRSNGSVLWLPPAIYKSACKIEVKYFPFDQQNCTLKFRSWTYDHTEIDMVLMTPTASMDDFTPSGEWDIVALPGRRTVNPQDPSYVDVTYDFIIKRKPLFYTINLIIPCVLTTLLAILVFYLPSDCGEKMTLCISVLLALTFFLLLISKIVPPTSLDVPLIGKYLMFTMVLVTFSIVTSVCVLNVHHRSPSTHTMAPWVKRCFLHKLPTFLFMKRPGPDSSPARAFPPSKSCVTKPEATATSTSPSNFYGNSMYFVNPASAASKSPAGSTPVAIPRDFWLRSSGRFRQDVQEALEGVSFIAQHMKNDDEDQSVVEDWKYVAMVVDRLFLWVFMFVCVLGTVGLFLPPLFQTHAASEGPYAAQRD
# T1 sequence (P32297 whole entry): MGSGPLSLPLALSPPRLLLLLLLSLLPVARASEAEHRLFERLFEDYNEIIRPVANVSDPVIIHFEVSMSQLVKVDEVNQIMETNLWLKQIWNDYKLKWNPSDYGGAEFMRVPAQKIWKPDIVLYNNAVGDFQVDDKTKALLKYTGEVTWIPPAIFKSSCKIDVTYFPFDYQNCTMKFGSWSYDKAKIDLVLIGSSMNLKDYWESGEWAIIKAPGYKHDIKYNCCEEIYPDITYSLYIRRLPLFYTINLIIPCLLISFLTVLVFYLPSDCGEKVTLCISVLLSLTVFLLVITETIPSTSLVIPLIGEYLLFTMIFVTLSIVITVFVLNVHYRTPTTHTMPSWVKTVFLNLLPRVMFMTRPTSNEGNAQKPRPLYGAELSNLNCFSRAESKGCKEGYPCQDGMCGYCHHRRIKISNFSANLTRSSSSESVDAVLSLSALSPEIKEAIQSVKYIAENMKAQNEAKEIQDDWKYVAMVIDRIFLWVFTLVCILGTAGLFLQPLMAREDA
Structure (SMILES),Ki [1] [nM],Ki [2] [nM],Ki [3] [nM],Ki [4] [nM],Ki [5] [nM],EC50 [6] [nM],Emax [7] [%],Emax [8] [%]
c1cncc(N2CCC3(CC4CCN3CC4)C2)c1 (stereo unspecified),1100,5.7,32,11000,8000,6900,92,4.2
c1cncc(N2CCC3(C2)C2CCN3CC2)c1 (stereo unspecified),560,34,10,580,7600,2600,92,29
c1cncc(N2CCC3(CC4CCN3C4)C2)c1 (stereo unspecified),2400,40,29,9900,7900,31000,92,3.1
c1cncc(N2CCC3(CCCN3)C2)c1 (stereo unspecified) [TC-2216],1200,75,29,5700,6900,55000,,9.6
